Paper PMC9662183 (Journal of medicinal chemistry, 2022)
Entries after “also recorded” stand apart in the source; their conditions may differ.

What was measured:
[1] = system: glyoxalase pathway (D-lactate); assay: Brain D-lactate measurement; format: in vivo, mouse; details: wild type C57BL/6 mice, 500 mg/kg oral, multiple time points
[2] = Conversion of prodrugs into ψ-GSH in liver homogenate; format: in vitro ADME, mouse; details: liver homogenates
[3] = Stability in mouse plasma; format: in vitro ADME; details: mouse plasma (CD-1), 1 μM, 37 °C
Summary of the method: (§1)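 Test compound at 1 μM final was incubated at 37 °C in CD-1 mouse plasma, or in simulated gastric or intestinal fluid made per the USP National Formulary. Samples were taken at 0, 5, 15, 30, 60, 120 and 240 min and quenched with 3 volumes of acetonitrile/1% formic acid, then centrifuged. Prodrug and released parent were measured by HPLC-UV (Fmoc-Cl derivatization, 254 nm) and/or LC-MS/MS (MRM), and t1/2 was calculated.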

GFAP and Iba1 staining = format: in vivo, mouse; details: i.c.v. Aβ-injected mice, 250 mg/kg oral
[4] = Conversion of prodrugs into ψ-GSH in brain homogenate; format: in vitro ADME, mouse; details: freshly prepared brain homogenates containing proteinase inhibitors
[5] = Stability in mouse liver homogenate; format: in vitro ADME; details: for Half-life, tissue homogenate liver: mouse liver homogenate, 1 μM, 37 °C
brain GSH = assay: Quantitation of GSH in brain of i.c.v. Aβ-injected mice; format: in vivo, mouse; details: 250 mg/kg oral
[6] = Stability in simulated gastric fluid; format: in vitro ADME
Summary of the method: as §1

[7] = Stability in simulated intestinal fluid; format: in vitro ADME; details: SIF, 1 μM, 37 °C
Summary of the method: as §1

[8] = system: i.c.v. Aβ1–42-injected C57BL/6 mice; assay: Spontaneous alternation T-maze in i.c.v. Aβ1–42-injected mice; format: in vivo, mouse; details: for T-maze alternation rate: mouse, in vivo, po, 250 mg/kg
[9] = system: glyoxalase enzyme pathway (AGE content); assay: Brain advanced glycation endproducts; format: in vivo, mouse; details: i.c.v. Aβ-injected mice, 250 mg/kg oral
[10] = Stability in mouse brain homogenate; format: in vitro ADME; details: 1 μM, 37 °C
[11] = Brain and plasma distribution study in CD-1 mice; format: in vivo, mouse; details: CD1 mice

| Compound | conversion into / release of ψ-GSH in liver homogenate [2] | Half-life, plasma [3] [h] | Iba1 staining in dorsal hippocampus (GFAP and Iba1 staining) | conversion into / release of ψ-GSH in brain homogenate [4] | Half-life, tissue homogenate liver [5] [h] | brain reduced GSH compared to the Aβ-only group (brain GSH) | T-maze alternation rate [8] | brain total AGE content versus Aβ1–42 group [9] | further results |
| --- | --- | --- | --- | --- | --- | --- | --- | --- | --- |
| N-Ethyloxycarbonyl-γ-L-Glz[-L-Cys(SCOOEt)-Gly-OH]-OH [prodrug 7] | detected | 113.6 | significantly reduced | detected | 1.30 | significantly increased | effective in improving the alternation behavior | significantly reduced | brain D-lactate release [1]: immediate spike; GFAP staining in dorsal hippocampus (GFAP and Iba1 staining): significant reduction; astrocytic and microglial reactivity (GFAP, Iba1) in dentate gyrus (GFAP and Iba1 staining): Mitigation; Half-life, GI tract gastric phase ([6]; SGF, 1 μM, 37 °C): 17.96 h; Half-life, GI tract intestinal phase [7]: 24.24 h; T-maze repetitive arm entries ([8]; oral treatment, 250 mg/kg once a day, Aβ-only 3.22 ± 0.27): 1.00 ± 0.31; Half-life, tissue homogenate brain [10]: 9.79 h |
| CC(=O)SC[C@H](NC(=O)NC[C@H](N)C(=O)O)C(=O)NCC(=O)O [prodrug 1, NH2-γ-L-Glz[-L-Cys(SAc)-Gly-OH]-OH] |  |  |  |  |  |  |  |  | half-life at 1 μM ([6]; simulated gastric fluid (SGF)): ~24 h |
| NH2-γ-L-Glz[-L-Thz-Gly-OH]-OH [prodrug 4] |  | 30.64 |  |  | 115.5 |  |  |  |  |
| CCOC(=O)SC[C@H](NC(=O)NC[C@H](N)C(=O)OC1CCCC1)C(=O)NCC(=O)OC1CCCC1 [prodrug 6, NH2-γ-L-Glz[-L-Cys(SCOOEt)-Gly-OcPe]-OcPe] | relatively higher and sustained release |  |  | relatively higher and sustained release |  |  |  |  | major metabolite in liver homogenate incubates ([5]; liver homogenate): thiocarbonate cleavage product |
| Cl.N[C@@H](CNC(=O)N[C@@H](CS)C(=O)NCC(=O)OC1CCCC1)C(=O)OC1CCCC1 [prodrug 5, HCl.NH2-γ-L-Glz[-L-Cys(SH)-Gly-OcPe]-OcPe] | relatively higher and sustained release; also recorded: detected |  | significantly reduced | relatively higher and sustained release; also recorded: detected |  | significantly increased | effective in improving the alternation behavior | significantly reduced | plasma Cmax versus ψ-GSH ([11]; 250 mg/kg oral, comparison ψ-GSH 500 mg/kg i.p.): increased Cmax; brain levels of ψ-GSH after prodrug administration versus ψ-GSH treatment ([11]; prodrug 250 mg/kg oral vs ψ-GSH 500 mg/kg i.p.): lower than; relative brain AUC ([11]; prodrug 250 mg/kg oral, 2-6 h): 1.22 nmol·h/mg tissue |
